Measured values taken from ChEMBL document CHEMBL1148142, “New metabolites from sponge-derived fungi Curvularia lunata and Cladosporium herbarum” (J Nat Prod, 2002).
Calls of active or inactive are those of the source. No cut-off for these calls is given here.

What was measured:
Escherichia coli [1] = assay: Antibacterial activity against Escherichia coli ATCC 25922 at 10 ug/disk by agar plate diffusion assay; assay type: functional; details: read-out: IZ
How it was run: (§1)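 Paper disks (5.5 mm) loaded with 5 or 10 μg of pure compound, laid on agar plates seeded with the test organism. Plates incubated 24 h at 37 °C, then inspected for inhibition zones.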

Candida albicans [2] = assay: Antifungal activity against Candida albicans at 5 ug/disk by agar plate diffusion assay; assay type: functional, organism-based; how it was run: as §1
Candida albicans [3] = assay: Antifungal activity against Candida albicans at 10 ug/disk by agar plate diffusion assay; assay type: functional, organism-based; how it was run: as §1
Escherichia coli [4] = assay: Antibacterial activity against Escherichia coli HBI 101 at 5 ug/disk by agar plate diffusion assay; assay type: functional; details: read-out: IZ; how it was run: as §1
Bacillus subtilis [5] = assay: Antibacterial activity against Bacillus subtilis 168 at 10 ug/disk by agar plate diffusion assay; assay type: functional; details: read-out: IZ; how it was run: as §1
Staphylococcus aureus [6] = assay: Antibacterial activity against Staphylococcus aureus ATCC 25923 at 10 ug/disk by agar plate diffusion assay; assay type: functional; details: read-out: IZ; how it was run: as §1
Escherichia coli [7] = assay: Antibacterial activity against Escherichia coli ATCC 25922 at 5 ug/disk by agar plate diffusion assay; assay type: functional; details: read-out: IZ; how it was run: as §1
Escherichia coli [8] = assay: Antibacterial activity against Escherichia coli HBI 101 at 10 ug/disk by agar plate diffusion assay; assay type: functional; details: read-out: IZ; how it was run: as §1
Staphylococcus aureus [9] = assay: Antibacterial activity against Staphylococcus aureus ATCC 25923 at 5 ug/disk by agar plate diffusion assay; assay type: functional; details: read-out: IZ; how it was run: as §1
Bacillus subtilis [10] = assay: Antibacterial activity against Bacillus subtilis 168 at 5 ug/disk by agar plate diffusion assay; assay type: functional; details: read-out: IZ; how it was run: as §1
HL-60 = assay: Cytotoxicity against human HL60 cells; assay type: functional, cell-based

Row | Compound | zone of inhibition at 10 µg/disc (Escherichia coli [1]) | Activity (Candida albicans [2]) | Activity (Candida albicans [3]) | zone of inhibition at 5 µg/disc (Escherichia coli [4]) | zone of inhibition at 10 µg/disc (Bacillus subtilis [5]) | zone of inhibition at 10 µg/disc (Staphylococcus aureus [6]) | zone of inhibition at 5 µg/disc (Escherichia coli [7]) | zone of inhibition at 10 µg/disc (Escherichia coli [8]) | zone of inhibition at 5 µg/disc (Staphylococcus aureus [9]) | zone of inhibition at 5 µg/disc (Bacillus subtilis [10]) | Activity (HL-60)
1 | COc1cc(O)c2c(c1)C(=O)C13C(=C(O)C4[C@@H](O)C1C1[C@H](O)C3C(O)=C3C(=O)c5c(O)cc(OC)cc5C(=O)C341)C2=O (stereo partly specified) [CYTOSKYRIN A] | 11 mm | inactive | inactive | 8 mm | 12 mm | 10 mm | 9 mm | 9 mm | 8.5 mm | 8 mm | –
2 | O=C(O)CC1OC(=O)c2c(O)cc(O)cc21 (stereo unspecified) | – | – | – | – | – | – | – | – | – | – | Not toxic
3 | COc1cc(O)c2c(c1)C(=O)c1cc(O)cc(O)c1C2=O [LUNATIN] | 11 mm | inactive | inactive | 8 mm | 9 mm | 10 mm | 9 mm | 10.5 mm | 8.5 mm | 7.5 mm | –
